IDH1 R132H inh = IDH1 R132H (human) inhibition | IDH1 R132H reductase, diaphorase/resazurin fluorescence, 60 min | O75874 | AID 624101 | inhibition, % at 10 µM | 70,000 compounds, 0.18% hits; in the data active = inhibition above about 34%; inconclusive = no clear call, values can overlap the other calls; inactive = below about 11%;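 note: 0% = DMSO and 100% = no enzyme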
Target sequence (O75874 whole entry R132H): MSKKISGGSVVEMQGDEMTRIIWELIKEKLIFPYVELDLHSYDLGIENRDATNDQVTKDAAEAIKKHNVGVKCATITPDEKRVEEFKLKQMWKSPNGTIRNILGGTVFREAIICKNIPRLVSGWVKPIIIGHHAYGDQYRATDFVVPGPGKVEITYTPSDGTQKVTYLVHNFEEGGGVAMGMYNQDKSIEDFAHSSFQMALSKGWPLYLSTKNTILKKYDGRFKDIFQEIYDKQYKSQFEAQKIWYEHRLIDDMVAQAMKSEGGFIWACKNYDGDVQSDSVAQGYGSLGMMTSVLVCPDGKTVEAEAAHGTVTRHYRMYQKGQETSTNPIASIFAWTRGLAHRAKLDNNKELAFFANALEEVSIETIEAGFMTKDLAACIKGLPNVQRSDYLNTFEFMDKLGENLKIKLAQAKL
KDM4C inh = KDM4C (human) demethylase inhibition; GST-KDM4C 2-372, H3K9me3 peptide, LANCE TR-FRET; inhibition, % at 12.5 µM; 96,000 compounds, 0.15% hits; AID 720574;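 active = mean replicate inhibition above about 25%, with at least 55% of replicates also reaching it, limit read from the data, passing the limit was not always enough; inconclusive = only one of those two conditions met; inactive = neither condition met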
Target sequence (Q9H3R0 2-372 limits assumed): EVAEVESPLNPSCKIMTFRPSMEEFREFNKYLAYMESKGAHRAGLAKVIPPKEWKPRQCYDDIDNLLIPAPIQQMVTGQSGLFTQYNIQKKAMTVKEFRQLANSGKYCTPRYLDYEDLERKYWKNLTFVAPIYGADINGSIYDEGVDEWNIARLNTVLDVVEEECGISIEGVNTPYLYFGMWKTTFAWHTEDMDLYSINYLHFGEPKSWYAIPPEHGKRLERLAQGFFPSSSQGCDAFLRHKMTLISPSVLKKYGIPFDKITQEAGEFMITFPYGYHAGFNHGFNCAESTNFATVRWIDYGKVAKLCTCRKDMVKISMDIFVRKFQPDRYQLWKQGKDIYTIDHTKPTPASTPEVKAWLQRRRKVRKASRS
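System: N-terminal GST-fused human GASC-1 (KDM4C) fragment, residues 2-372; amount: enzyme final amount 10 nM; incubation: reaction 30 min RT, detection step 1 h RT; medium: HEPES buffer, pH 7.5, plus ascorbate; technique: LANCE TR-FRET, Eu antibody, ULight-streptavidin, EDTA, ex 340 nm, em 618/671 nm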
T cruzi growth-1 = inhibitors of T. cruzi proliferation; T. cruzi beta-gal in NIH3T3, GalScreen luminescence, 90 h; inhibition, % at 8.34 µM; 77,000 compounds, 5.9% hits;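 active = mean inhibition above about 93%, with at least 55% of replicates each passing it, limit read from the data, passing the limit was not always enough; inconclusive = only one of those two conditions holds; inactive = neither condition holds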
T cruzi growth-2 = blocks T. cruzi growth in NIH3T3 host cells | shares compounds with T cruzi growth-1 | T. cruzi beta-gal in NIH3T3, GalScreen luminescence, 90 h | inhibition, % at 8.35 µM | 5,600 compounds, 72% hits | AID 651739;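 active = mean replicate inhibition above about 95% and at least 55% of replicates individually reaching it, limit read from the data; inconclusive = only one of the two criteria is met; inactive = neither criterion is met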
T cruzi growth-3 = blocks T. cruzi growth in NIH3T3 host cells; T. cruzi beta-gal in NIH3T3, GalScreen luminescence, 90 h; 5,600 compounds, 21% hits; shares compounds with T cruzi growth-1; inhibition, % at 2.09 µM;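 active = mean inhibition above about 95%, with at least 55% of replicates also reaching it, limit read from the data; inconclusive = meets just one of the two conditions; inactive = meets neither condition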;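 note: plate controls were neutral control median for no effect and positive control median for full effect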
3T3 cytotox = NIH/3T3 (mouse) viability loss; AID 651742; shares compounds with T cruzi growth-1; 5,600 compounds, 14% hits; cytotoxicity (signal decrease), % at 8.35 µM; NIH/3T3 viability, CellTiter-Glo ATP luminescence, 90 h;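 active = mean signal decrease across replicates above about 35% based on untreated-well scatter, with enough replicates individually passing, limit read from the data; inconclusive = no rule stated though some were filed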;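 note: 0% = median of neutral control wells and 100% = median of positive control wells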
3T3 cytotox 2 = NIH/3T3 (mouse) viability loss; shares compounds with T cruzi growth-1; NIH/3T3 viability, CellTiter-Glo ATP luminescence, 90 h; inhibition, % at 24.9 µM; 5,600 compounds, 56% hits; AID 651744;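 active = mean loss of cell viability signal at or above a set limit, and enough replicates individually reaching it; inconclusive = meets only the mean limit or only the replicate share; inactive = meets neither condition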;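 note: 0% = median of neutral control wells and 100% = median of positive control wells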
The depositor's hits bear a star; ? = inconclusive; nt = no result shown. The full list was thinned out, with hits kept by preference.

SMILES | IDH1 R132H inh | KDM4C inh | T cruzi growth-1 | T cruzi growth-2 | T cruzi growth-3 | 3T3 cytotox | 3T3 cytotox 2
C[C@@H]1CCCCO[C@H](CN(C)C(=O)Nc2cccc3ccccc23)[C@@H](C)CN([C@H](C)CO)C(=O)c2cc(NC(=O)Nc3ccc(C(F)(F)F)cc3)ccc2O1 | 2 | -2 | 44 | nt | nt | nt | nt
CCC(=O)N1CCCCN2[C@H](CO)[C@H](c3ccc(-c4cccc(C#N)c4)cc3)[C@@H]2C1 | nt | 0 | 92 | nt | nt | nt | nt
CS(=O)(=O)N(CC(=O)Nc1ccc(C(F)(F)F)cc1)c1ccc(Oc2ccccc2)cc1 | 0 | nt | nt | nt | nt | nt | nt
O=C(C[C@@H]1CC[C@@H]2[C@H](COC[C@@H](O)CN2Cc2ccccc2)O1)N[C@@H]1CCN(Cc2ccccc2)C1 | nt | -1 | ? | ? | 80 | -23 | 4
Cc1ccc(S(=O)(=O)N(C)C[C@@H]2OCCCC[C@H](C)Oc3ccc(NS(=O)(=O)c4ccccc4)cc3C(=O)N([C@H](C)CO)C[C@H]2C)cc1 | nt | -3 | 78 | nt | nt | nt | nt
C[C@H](CO)N1C[C@H](C)[C@H](CN(C)Cc2ccncc2)Oc2cc(C3=CCCCC3)ccc2S1(=O)=O | 2 | 0 | 116* | 98* | 84 | 58* | 83*
OC[C@@H]1[C@H](c2ccc(C#CC3(O)CCCC3)cc2)[C@H]2CN(Cc3cccnc3)CCCCN12 | nt | 2 | 120* | 107* | 92 | 31 | 32*
CN1c2ccc(-c3ccc(F)cc3)cc2[C@@H]2[C@@H](CCN2C(=O)Cc2ccccn2)[C@H]1CO | nt | 0 | 10 | nt | nt | nt | nt
O=C(NCCN1CCCCC1)[C@H]1N[C@H]2c3ccc(-c4cccnc4)c(=O)n3C[C@H]2[C@@H]1CO | nt | 1 | 19 | nt | nt | nt | nt
O=C(C1CCCC1)N1CCCCN2[C@@H](CO)[C@@H](c3ccc(C#CC4CC4)cc3)[C@@H]2C1 | nt | nt | 93 | nt | nt | nt | nt
C[C@@H]1CN([C@H](C)CO)S(=O)(=O)c2ccc(-c3ccccc3F)cc2O[C@@H]1CN(C)C(=O)C1CC1 | 0 | 1 | 51 | nt | nt | nt | nt
C[C@H]1CCCCO[C@@H](CN(C)C(=O)Nc2ccc(F)cc2)[C@@H](C)CN([C@@H](C)CO)C(=O)c2cc(NC(=O)Cc3ccccc3)ccc2O1 | nt | -2 | 113* | 67 | 55 | -25 | 2
COc1ccc(-c2ccc([C@@H]3[C@@H](C#N)N(C(=O)C4CCCC4)[C@H]3CO)cc2)cc1 | nt | 0 | 42 | nt | nt | nt | nt
CC(C)CC#Cc1ccc2c(c1)O[C@H](CN(C)C(=O)C1CCOCC1)[C@@H](C)CN([C@H](C)CO)S2(=O)=O | 0 | -1 | 82 | nt | nt | nt | nt
C[C@@H]1CN([C@H](C)CO)C(=O)c2cccc(NC(=O)C3CCOCC3)c2O[C@H]1CN(C)C(=O)Nc1cccc2ccccc12 | nt | 0 | 103* | 82 | -30 | 12 | ?
CCC(=O)N(C)C[C@H]1Oc2cc(C#CCC(C)C)ccc2S(=O)(=O)N([C@H](C)CO)C[C@@H]1C | -3 | -1 | 55 | nt | nt | nt | nt
COc1ccc(CN(C)C[C@H]2OCCCC[C@H](C)Oc3ccc(NS(=O)(=O)c4ccc(OC)cc4)cc3C(=O)N([C@H](C)CO)C[C@@H]2C)cc1 | 10 | 1 | 20 | nt | nt | nt | nt
CC(=O)OCCSc1nc(N(C)C)nc(N(C)C)n1 | 0 | nt | nt | nt | nt | nt | nt
Cc1onc(-c2ccccc2Cl)c1C(=O)NCCc1ccc(S(N)(=O)=O)cc1 | 1 | nt | nt | nt | nt | nt | nt
C/C=C/c1cnc2c(c1)C(=O)N([C@H](C)CO)C[C@@H](C)[C@@H](CN(C)Cc1ccc(F)cc1)O2 | 0 | -2 | 119* | ? | -21 | -5 | ?
COc1ccccc1S(=O)(=O)N(C)C[C@H]1Oc2ncc(-c3ccc(C)cc3)cc2C(=O)N([C@@H](C)CO)C[C@@H]1C | -5 | -1 | 111* | 103* | 61 | 25 | 42*
COc1ccc(S(=O)(=O)N2CCCCN3[C@@H](CO)[C@H](c4ccc(C#CC(C)C)cc4)[C@@H]3C2)cc1 | nt | 2 | 104* | 98* | 85 | 46* | 104*
O=S(=O)(c1cccs1)N1CCCCN2[C@H](C1)[C@H](c1ccc(Br)cc1)[C@@H]2CO | nt | 4 | 109* | 100* | 23 | 11 | 2
CCN(CC(=O)Nc1ccc(I)cc1)S(=O)(=O)c1ccc(Cl)cc1 | 0 | nt | nt | nt | nt | nt | nt
C[C@@H]1CN([C@@H](C)CO)C(=O)c2cc(NS(=O)(=O)c3ccc(Cl)cc3)ccc2O[C@@H](C)CCCCO[C@H]1CN(C)S(=O)(=O)c1ccc(F)cc1 | 3 | 0 | 105* | 104* | 50 | -3 | 1
SMILES | IDH1 R132H inh | KDM4C inh | T cruzi growth-1 | T cruzi growth-2 | T cruzi growth-3 | 3T3 cytotox | 3T3 cytotox 2
CC(C)CC#Cc1ccc([C@@H]2[C@@H](CO)N3CCCCN(C(=O)NC4CCCC4)C[C@H]23)cc1 | nt | 1 | 84 | nt | nt | nt | nt
O=C(c1cccc(F)c1)N1CCCCN2[C@@H](CO)[C@@H](c3ccc(/C=C/c4ccccc4)cc3)[C@@H]2C1 | nt | -3 | 109* | 101* | 79 | 66* | 105*
O=C(Cn1ccc([N+](=O)[O-])n1)Nc1ccc(F)c(Cl)c1 | 0 | nt | nt | nt | nt | nt | nt
COc1ccccc1CN1[C@@H]2Cn3c(ccc(C4=CCCC4)c3=O)[C@H]1[C@@H](C(=O)N(C)C)[C@@H]2CO | nt | 2 | 56 | nt | nt | nt | nt
COc1ccc(CN(C)C[C@H]2Oc3ccc(NS(=O)(=O)c4ccc(Cl)cc4)cc3CC(=O)N([C@@H](C)CO)C[C@@H]2C)cc1 | 0 | 2 | 107* | 97* | 79 | 5 | 86*
O=C(CCN1C(=O)c2ccccc2C1=O)Nc1ccccc1C(=O)N1CCCC1 | 0 | nt | nt | nt | nt | nt | nt
C[C@H](CO)N1C[C@H](C)[C@@H](CN(C)C(=O)Nc2cccc3ccccc23)OCCCC[C@H](C)Oc2ccc(NS(=O)(=O)c3ccc(F)cc3)cc2C1=O | nt | -2 | 105* | 106* | ? | -20 | 14
CC1(C)COC(/C=C(\N)c2ccc(Br)cc2)=N1 | 0 | nt | nt | nt | nt | nt | nt
C[C@@H](O)C#Cc1ccc2c(c1)O[C@H](CN(C)Cc1ccccc1)[C@@H](C)CN([C@@H](C)CO)S2(=O)=O | -1 | nt | 40 | nt | nt | nt | nt
C[C@H]1CN([C@@H](C)CO)C(=O)c2cc(NC(=O)Nc3cccc4ccccc34)ccc2O[C@@H]1CN(C)Cc1ccc(C(F)(F)F)cc1 | nt | -1 | 87* | 109* | 44 | 13 | 11
COc1ccc(CN(C)C[C@@H]2OCCCC[C@H](C)Oc3ccc(NC(=O)Nc4ccc5c(c4)OCO5)cc3C(=O)N([C@H](C)CO)C[C@@H]2C)cc1 | nt | 2 | 101* | 94 | 106* | 30 | 107*
CCC(CCC(=O)Nc1ccccc1[N+](=O)[O-])C(=O)O (stereo unspecified) | 0 | nt | nt | nt | nt | nt | nt
Cn1ccnc1SCC(=O)N1c2ccccc2C(C)(c2ccc(Cl)cc2)CC1(C)C (stereo unspecified) | 0 | nt | nt | nt | nt | nt | nt
